Assay results from ChEMBL document CHEMBL1127320, “Dual-action cephalosporins incorporating a 3'-tertiary-amine-linked quinolone” (J Med Chem, 1994).
Values after ≈ are worked out from the molar mass of the structure shown.

Assays:
[1] = molecular target: T1, Penicillin-binding protein 1A (Escherichia coli K-12) (UniProt P02918); test: Affinity against penicillin binding protein 1a of Escherichia coli UB1005 (DC0) was evaluated.
T1 sequence (whole entry): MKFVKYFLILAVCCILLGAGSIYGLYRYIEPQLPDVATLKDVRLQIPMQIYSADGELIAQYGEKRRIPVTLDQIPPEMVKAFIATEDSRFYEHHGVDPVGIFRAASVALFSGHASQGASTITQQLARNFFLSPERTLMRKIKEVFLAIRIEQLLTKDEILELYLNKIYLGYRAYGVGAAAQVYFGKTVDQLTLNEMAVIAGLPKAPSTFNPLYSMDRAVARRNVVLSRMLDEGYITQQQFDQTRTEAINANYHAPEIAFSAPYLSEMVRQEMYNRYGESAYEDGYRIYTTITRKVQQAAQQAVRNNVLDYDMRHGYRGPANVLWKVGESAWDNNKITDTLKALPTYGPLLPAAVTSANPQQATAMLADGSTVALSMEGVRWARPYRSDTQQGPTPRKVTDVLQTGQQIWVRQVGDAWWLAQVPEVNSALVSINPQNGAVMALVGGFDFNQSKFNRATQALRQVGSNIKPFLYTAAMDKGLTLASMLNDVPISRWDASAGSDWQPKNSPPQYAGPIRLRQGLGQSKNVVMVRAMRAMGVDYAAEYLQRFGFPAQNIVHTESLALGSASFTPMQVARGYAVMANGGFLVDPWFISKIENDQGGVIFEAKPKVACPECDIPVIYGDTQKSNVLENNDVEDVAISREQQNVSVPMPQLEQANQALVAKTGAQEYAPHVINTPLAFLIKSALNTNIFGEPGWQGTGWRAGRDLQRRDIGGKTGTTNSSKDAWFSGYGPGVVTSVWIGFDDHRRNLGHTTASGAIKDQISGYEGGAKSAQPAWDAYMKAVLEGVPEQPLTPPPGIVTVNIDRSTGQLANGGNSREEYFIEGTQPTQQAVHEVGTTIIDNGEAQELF
In short: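 Solubilized membranes from sonicated E. coli UB1005 were used. Binding to penicillin-binding proteins was measured as inhibition of [14C]penicillin G binding.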

[2] = molecular target: T2, Penicillin-binding protein 1B (Escherichia coli K-12) (UniProt P02919); test: Affinity for penicillin binding protein 1b of Escherichia coli UB1005 (DC0) was evaluated.; parameters: unit not given here
T2 sequence (whole entry): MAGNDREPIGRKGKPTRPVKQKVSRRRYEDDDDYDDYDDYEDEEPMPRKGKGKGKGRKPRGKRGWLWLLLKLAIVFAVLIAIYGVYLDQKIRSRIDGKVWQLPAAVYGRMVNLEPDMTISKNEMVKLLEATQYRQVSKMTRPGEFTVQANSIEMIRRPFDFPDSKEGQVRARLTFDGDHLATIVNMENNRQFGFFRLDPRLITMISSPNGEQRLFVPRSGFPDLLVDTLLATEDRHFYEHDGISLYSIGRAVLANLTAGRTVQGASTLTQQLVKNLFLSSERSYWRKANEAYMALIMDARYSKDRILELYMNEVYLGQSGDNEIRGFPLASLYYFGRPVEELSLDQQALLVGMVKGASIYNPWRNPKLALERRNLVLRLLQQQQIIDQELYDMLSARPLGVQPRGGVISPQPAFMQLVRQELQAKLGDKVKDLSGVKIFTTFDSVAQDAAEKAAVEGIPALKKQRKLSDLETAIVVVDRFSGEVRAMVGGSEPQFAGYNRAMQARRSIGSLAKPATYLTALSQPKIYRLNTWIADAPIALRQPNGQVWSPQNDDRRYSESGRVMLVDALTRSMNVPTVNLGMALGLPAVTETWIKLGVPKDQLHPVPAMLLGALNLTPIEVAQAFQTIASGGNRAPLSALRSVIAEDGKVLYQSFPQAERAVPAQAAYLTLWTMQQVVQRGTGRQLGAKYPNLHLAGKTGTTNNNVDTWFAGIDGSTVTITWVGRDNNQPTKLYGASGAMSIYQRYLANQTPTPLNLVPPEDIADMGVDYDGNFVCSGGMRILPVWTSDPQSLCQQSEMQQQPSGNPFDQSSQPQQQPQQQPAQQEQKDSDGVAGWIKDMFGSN
In short: (§1)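 Solubilised membranes from sonicated E. coli UB1005 served as the binding-protein source. Binding was read as inhibition of [14C]penicillin G binding.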

[3] = molecular target: T3, Peptidoglycan D,D-transpeptidase MrdA (Escherichia coli K-12) (UniProt P0AD65); test: Affinity for penicillin binding protein 2 of Escherichia coli UB1005 (DC0) was evaluated.; parameters: unit not given here; in short: as §1
T3 sequence (whole entry): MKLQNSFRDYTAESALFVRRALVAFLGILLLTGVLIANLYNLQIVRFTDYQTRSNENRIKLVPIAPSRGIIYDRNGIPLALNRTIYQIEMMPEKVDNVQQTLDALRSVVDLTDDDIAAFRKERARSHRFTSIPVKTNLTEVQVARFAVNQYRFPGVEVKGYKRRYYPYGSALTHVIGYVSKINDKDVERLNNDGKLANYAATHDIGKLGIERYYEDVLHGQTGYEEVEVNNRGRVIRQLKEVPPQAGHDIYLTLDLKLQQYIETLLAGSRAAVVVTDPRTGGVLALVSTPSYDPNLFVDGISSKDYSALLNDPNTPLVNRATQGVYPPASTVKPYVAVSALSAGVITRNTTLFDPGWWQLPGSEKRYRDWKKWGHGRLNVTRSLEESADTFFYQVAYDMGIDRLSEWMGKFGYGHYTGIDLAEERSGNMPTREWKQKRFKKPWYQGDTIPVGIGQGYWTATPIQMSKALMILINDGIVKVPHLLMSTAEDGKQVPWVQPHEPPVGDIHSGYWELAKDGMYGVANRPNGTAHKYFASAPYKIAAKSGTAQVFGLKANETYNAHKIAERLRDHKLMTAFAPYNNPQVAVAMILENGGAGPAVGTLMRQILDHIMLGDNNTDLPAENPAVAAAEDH

Escherichia coli [4] = test: Minimum inhibitory concentration against E. coli UB1005 (DC0)
Citrobacter freundii = test: In vitro minimum inhibitory concentration was measured against Citrobacter freundii BS-16 (beta lactamase producer) strain.; format: functional
In short: (§2)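 MICs were determined by agar dilution with 2-fold dilutions giving final 128–0.0156 µg/mL, extended to 0.000977 µg/mL where needed. Streptococci were tested on brain heart infusion agar plus 20 units/mL catalase, Proteus on Mueller-Hinton with 3% agar, and others on Mueller-Hinton agar. Inocula were 100-fold-diluted overnight cultures, about 3 × 10^4 CFU/spot, read after overnight incubation at 36 °C.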

Escherichia coli [5] = test: In vitro minimum inhibitory concentration was measured against Escherichia coli 257 strain.; format: functional
In short: (§3)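 Streptococci were tested on brain heart infusion agar plus 20 units/mL catalase, Proteus on Mueller-Hinton with 3% agar, and others on Mueller-Hinton agar. Inocula were 100-fold-diluted overnight cultures, about 3 × 10^4 CFU/spot, read after overnight incubation at 36 °C.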

Escherichia coli [6] = test: In vitro minimum inhibitory concentration was measured against Escherichia coli ATCC 25922 strain.; format: functional; in short: as §3
Escherichia coli [7] = test: In vitro minimum inhibitory concentration was measured against Escherichia coli TEM-1 (Beta lactamase producer) strain.; format: functional; in short: as §3
Enterococcus faecalis = test: In vitro minimum inhibitory concentration was measured against Enterococcus faecalis ATCC 29212 strain.; format: functional; in short: as §3
Enterobacter cloacae [8] = test: In vitro minimum inhibitory concentration was measured against Enterobacter cloacae 5699 strain.; format: functional
Enterobacter cloacae [9] = test: In vitro minimum inhibitory concentration was measured against Enterobacter cloacae p99 (beta lactamase producer) strain.; format: functional
Klebsiella pneumoniae = test: In vitro minimum inhibitory concentration was measured against Klebsiella pneumoniae A strain.; format: functional; in short: as §3
Micrococcus luteus = test: In vitro minimum inhibitory concentration was measured against Micrococcus luteus ATCC 9341 strain.; format: functional; in short: as §3
[10] = molecular target: T1, Penicillin-binding protein 1A (Escherichia coli K-12); test: Affinity for penicillin binding protein 1a of Escherichia coli UB1005 (DC0) was evaluated.; parameters: unit not given here; in short: as §1
Proteus mirabilis = test: In vitro minimum inhibitory concentration was measured against Proteus mirabilis 90 strain.; format: functional; in short: as §3
Pseudomonas aeruginosa [11] = test: In vitro minimum inhibitory concentration was measured against Pseudomonas aeruginosa 18S/H strain.; format: functional; in short: as §3
Pseudomonas aeruginosa [12] = test: In vitro minimum inhibitory concentration was measured against Pseudomonas aeruginosa 8780 strain.; format: functional; in short: as §3
Proteus vulgaris = test: In vitro minimum inhibitory concentration was measured against Proteus vulgaris 1028BC (beta lactamase producer) strain.; format: functional; in short: as §3
Serratia marcescens = test: In vitro minimum inhibitory concentration was measured against Serratia marcescens 1071(beta lactamase producer) strain.; format: functional; in short: as §3
Staphylococcus aureus [13] = test: In vitro minimum inhibitory concentration was measured against Staphylococcus aureus 67-0 (Methicillin resistant) strain.; format: functional
Staphylococcus aureus [14] = test: In vitro minimum inhibitory concentration was measured against Staphylococcus aureus 753 (Methicillin resistant) strain.; format: functional
Staphylococcus aureus [15] = test: In vitro minimum inhibitory concentration was measured against Staphylococcus aureus smith strain.; format: functional
Streptococcus pneumoniae = test: In vitro minimum inhibitory concentration was measured against Streptococcus pneumoniae 6301 strain; format: functional; in short: as §3
Streptococcus pyogenes = test: In vitro minimum inhibitory concentration was measured against Streptococcus pyogenes 4 strain.; format: functional; in short: as §3
Escherichia coli [16] = test: Minimum inhibitory concentration for DC2, a permeability mutant; in short: as §2
[17] = system: Penicillin-binding protein 3 (Escherichia coli); test: Affinity for penicillin binding protein 3 of Escherichia coli UB1005 (DC0) was evaluated.; parameters: unit not given here

| Structure (SMILES) | Binding affinity [1] | Binding affinity [2] | Binding affinity [3] | MIC (Escherichia coli [4]) [µg/mL] | MIC (Citrobacter freundii) [µg/mL] | MIC (Escherichia coli [5]) [µg/mL] | MIC (Escherichia coli [6]) [µg/mL] | MIC (Escherichia coli [7]) [µg/mL] | MIC (Enterococcus faecalis) [µg/mL] | MIC (Enterobacter cloacae [8]) [µg/mL] | MIC (Enterobacter cloacae [9]) [µg/mL] | MIC (Klebsiella pneumoniae) [µg/mL] | MIC (Micrococcus luteus) [µg/mL] | MIC (Proteus mirabilis) [µg/mL] | MIC (Pseudomonas aeruginosa [11]) [µg/mL] | MIC (Pseudomonas aeruginosa [12]) [µg/mL] | MIC (Proteus vulgaris) [µg/mL] | MIC (Serratia marcescens) [µg/mL] | MIC (Staphylococcus aureus [13]) [µg/mL] | MIC (Staphylococcus aureus [14]) [µg/mL] | other results |
| --- | --- | --- | --- | --- | --- | --- | --- | --- | --- | --- | --- | --- | --- | --- | --- | --- | --- | --- | --- | --- | --- |
| CCN1CCN(C(=O)N[C@@H](C(=O)N[C@@H]2C(=O)N3C(C(=O)O)=C(CSc4nnnn4C)CS[C@H]23)c2ccc(O)cc2)C(=O)C1=O | 10 | 10 | 2 | 0.031 (≈ 0.048 µM) |  |  |  |  |  |  |  |  |  |  |  |  |  |  |  |  |  |
| CC(C)(O/N=C(\C(=O)N[C@@H]1C(=O)N2C(C(=O)O)=C(CN3CCN(c4cc5c(cc4F)c(=O)c(C(=O)O)cn5C4CC4)CC3)CS[C@H]12)c1csc(N)n1)C(=O)O |  | 100 | 100 | 4 (≈ 5.01 µM) | 0.125 (≈ 0.156 µM) | 0.25 (≈ 0.313 µM) | 0.25 (≈ 0.313 µM) | 0.5 (≈ 0.626 µM) | 8 (≈ 10 µM) | 1 (≈ 1.25 µM) | 0.5 (≈ 0.626 µM) | 0.5 (≈ 0.626 µM) | 2 (≈ 2.5 µM) | 2 (≈ 2.5 µM) | 2 (≈ 2.5 µM) | 8 (≈ 10 µM) | 1 (≈ 1.25 µM) | 1 (≈ 1.25 µM) | 16 (≈ 20 µM) | 8 (≈ 10 µM) | Binding affinity [10]: 100; MIC (Staphylococcus aureus [15]): 8 µg/mL (≈ 10 µM); MIC (Streptococcus pneumoniae): 0.25 µg/mL (≈ 0.313 µM); MIC (Streptococcus pyogenes): 0.25 µg/mL (≈ 0.313 µM); MIC (Escherichia coli [16]): 0.25 µg/mL (≈ 0.313 µM); Binding affinity [17]: 2 |
| CC(=O)OCC1=C(C(=O)O)N2C(=O)[C@@H](NC(=O)C(O)c3ccccc3)[C@H]2SC1 (some centres not stated) |  |  |  |  | > 128 | 2 (≈ 4.92 µM) | 2 (≈ 4.92 µM) | 8 (≈ 19.7 µM) | 16 (≈ 39.4 µM) | 16 (≈ 39.4 µM) | > 128 | 2 (≈ 4.92 µM) | 0.125 (≈ 0.308 µM) | 2 (≈ 4.92 µM) | > 128 | > 128 | > 128 | > 128 | 64 (≈ 157 µM) | 128 (≈ 315 µM) | MIC (Staphylococcus aureus [15]): 0.5 µg/mL (≈ 1.23 µM); MIC (Streptococcus pneumoniae): 0.125 µg/mL (≈ 0.308 µM); MIC (Streptococcus pyogenes): 0.063 µg/mL (≈ 0.155 µM) |
| CC(C)(O/N=C(\C(=O)N[C@@H]1C(=O)N2C(C(=O)[O-])=C(C[n+]3ccccc3)CS[C@H]12)c1csc(N)n1)C(=O)O | 10 | 10 | > 100 | 0.125 (≈ 0.229 µM) |  |  |  |  |  |  |  |  |  |  |  |  |  |  |  |  |  |
